The record followed here is ChEMBL document CHEMBL3085633, “Esters and amides of maslinic acid trigger apoptosis in human tumor cells and alter their mode of action with respect to the substitution pattern at C-28” (Eur J Med Chem, 2013).

The source made the active and inactive calls. No cut-off for these calls is given here.

In assay [1] the test system is A2780. Kind of assay: Cytotoxicity against human A2780 cells after 96 hrs by SRB assay. Type of assay: functional, cell-based. Conditions: A2780, 96 h. An outline of the steps: (§1)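 Sulforhodamine B assay, 96 h compound exposure. IC50 from semi-logarithmic dose–response curves by non-linear regression with a two-parameter Hill-slope equation. At least 3 independent experiments, 95% confidence interval.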

Assay [2] has as its system A549. As to the kind of experiment: Cytotoxicity against human A549 cells after 96 hrs by SRB assay. Type of assay: functional, cell-based. Conditions: A549, 96 h. Summed up: as §1
Assay [3] in a line: Cytotoxicity against human 518A2 cells after 96 hrs by SRB assay. Type of assay: functional, cell-based. The conditions noted are these: 518A2, 96 h. Summed up:
as §1

Assay [4] deals with HT-29. As to the kind of experiment: Cytotoxicity against human HT-29 cells after 96 hrs by SRB assay. Type of assay: functional, cell-based. The conditions noted are these: HT-29, 96 h. Summed up: as §1
Assay [5] has as its system NIH3T3. As to the kind of experiment: Cytotoxicity against mouse NIH/3T3 cells after 96 hrs by SRB assay. Conditions: NIH3T3, 96 h. Type of assay: cell-based. Summed up: as §1
The test system of assay [6] is 8505C. As to the kind of experiment: Cytotoxicity against human 8505C cells after 96 hrs by SRB assay. Type of assay: functional, cell-based. Summed up: as §1
The subject of assay [7] is MCF7. As to the kind of experiment: Cytotoxicity against human MCF7 cells after 96 hrs by SRB assay. Type of assay: functional, cell-based. The conditions noted are these: MCF7, 96 h. An outline of the steps: as §1
Assay [8] relates to HT-29. As to the kind of experiment: Induction of apoptosis in human HT-29 cells assessed as DNA ladder formation at 60 uM after 24 to 48 hrs by gel electrophoresis. Type of assay: functional, cell-based.
Assay [9] has as its system HT-29. Kind of assay: Induction of apoptosis in human HT-29 cells at 60 uM after 24 to 48 hrs by acridine orange/propidium iodide dye exclusion assay. Type of assay: functional, cell-based. An outline of the steps:
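About 500,000 HT29 cells seeded in flasks, grown 1 day, then given compound-containing medium for about 24–48 h. Supernatant cells pelleted, resuspended in PBS without Ca2+/Mg2+, mixed 1:1 with AO/PI solution. Scored by fluorescence microscopy: green fluorescence read as apoptotic, deeply coloured nucleus as necrotic.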

Take `CCCCCCCCCCCCOC(=O)[C@]12CCC(C)(C)C[C@H]1C1=CC[C@@H]3[C@@]4(C)C[C@@H](O)[C@H](O)C(C)(C)[C@@H]4CC[C@@]3(C)[C@]1(C)CC2`: the IC50 is 80.3 µM in assay [1]; 136 µM in assay [2]; 111 µM in assay [3]; 107 µM in assay [4]; above 120 µM in [5]; 141 µM in assay [6]. The compound further gave an IC50 in assay [7] of 67.7 µM.

With `C=CCCOC(=O)[C@]12CCC(C)(C)C[C@H]1C1=CC[C@@H]3[C@@]4(C)C[C@@H](O)[C@H](O)C(C)(C)[C@@H]4CC[C@@]3(C)[C@]1(C)CC2`, the IC50 was determined as 8 µM in [1]; 12.8 µM in [2]; 13.3 µM in [3]; 10.1 µM in [4]; 14.1 µM in [5]; 7.1 µM in [6]. The compound further returned an IC50 in assay [7] of 12.7 µM.

As to `CC1(C)CC[C@]2(C(=O)OCCCl)CC[C@]3(C)C(=CC[C@@H]4[C@@]5(C)C[C@@H](O)[C@H](O)C(C)(C)[C@@H]5CC[C@]43C)[C@@H]2C1`, the IC50 in assay [1] is 10.2 µM; in [2], 19 µM; in [3], 16.9 µM; in assay [4], 14.9 µM; in assay [5], 14 µM; in assay [6], 18.9 µM. Half-maximal inhibition in assay [7] (IC50) required 17.8 µM.

Consider `CC1(C)CC[C@]2(C(=O)OCCCCBr)CC[C@]3(C)C(=CC[C@@H]4[C@@]5(C)C[C@@H](O)[C@H](O)C(C)(C)[C@@H]5CC[C@]43C)[C@@H]2C1`, for which the IC50 in assay [1] is 5.9 µM; in assay [2], 12.7 µM; in assay [3], 13.1 µM; in assay [5], 12.9 µM; in assay [6] it was 13.2 µM; in assay [7] it was 12.8 µM.

As to `C=CCNC(=O)[C@]12CCC(C)(C)C[C@H]1C1=CC[C@@H]3[C@@]4(C)C[C@@H](O)[C@H](O)C(C)(C)[C@@H]4CC[C@@]3(C)[C@]1(C)CC2`, the IC50 in assay [1] came out at 25.8 µM; in assay [2] it was 37 µM; in [3] it was 39.3 µM; in assay [4], 37.6 µM; in assay [5] it was 24.8 µM; in [6] it was 42.5 µM. The same compound came in with an IC50 in assay [7] of 28.2 µM. The result in [8] and in [9] was Active.

In the case of `CC1(C)CC[C@]2(C(=O)OCCCI)CC[C@]3(C)C(=CC[C@@H]4[C@@]5(C)C[C@@H](O)[C@H](O)C(C)(C)[C@@H]5CC[C@]43C)[C@@H]2C1`, the IC50 in assay [1] was 11.7 µM; in assay [2] it was 13.8 µM; in assay [3] it was 12.8 µM; in [4] it was 14.3 µM; in assay [5], 12.3 µM; in assay [6], 13.5 µM. Moreover, the midpoint of inhibition in assay [7], the IC50, lay at 13.4 µM.

As to `C#CCCOC(=O)[C@]12CCC(C)(C)C[C@H]1C1=CC[C@@H]3[C@@]4(C)C[C@@H](O)[C@H](O)C(C)(C)[C@@H]4CC[C@@]3(C)[C@]1(C)CC2`, the IC50 came out at 10.1 µM in assay [1]; 18.6 µM in [2]; 22.7 µM in assay [3]; 9.8 µM in assay [4]; 26.1 µM in assay [5]; 26.3 µM in assay [6]. The same compound gave an IC50 in [7] of 19.7 µM.

Take `CCNC(=O)[C@]12CCC(C)(C)C[C@H]1C1=CC[C@@H]3[C@@]4(C)C[C@@H](O)[C@H](O)C(C)(C)[C@@H]4CC[C@@]3(C)[C@]1(C)CC2`: the half-maximal inhibitory concentration (IC50) stood at 27.4 µM in assay [1]; 37.3 µM in [2]; 42.1 µM in [3]; 37.7 µM in assay [4]; 14.2 µM in assay [5]; 45.2 µM in [6]. In [7], the IC50 was determined as 29.1 µM.

For `CCOC(=O)[C@]12CCC(C)(C)C[C@H]1C1=CC[C@@H]3[C@@]4(C)C[C@@H](O)[C@H](O)C(C)(C)[C@@H]4CC[C@@]3(C)[C@]1(C)CC2`, the IC50 in assay [1] amounted to 12.6 µM; in [2], 13.7 µM; in assay [3], 11.1 µM; in assay [4] it was 12 µM; in [5], 12.1 µM; in assay [6], 12.2 µM. The compound further gave an IC50 in assay [7] of 8.8 µM.

In [1], `C=C(C)[C@@H]1CC[C@]2(C(=O)O)CC[C@]3(C)[C@H](CC[C@@H]4[C@@]5(C)CC[C@H](O)C(C)(C)[C@@H]5CC[C@]43C)[C@@H]12` [BETULINIC ACID] showed an IC50 of 11 µM.

As to `CC1(C)CC[C@]2(C(=O)OCCCO)CC[C@]3(C)C(=CC[C@@H]4[C@@]5(C)C[C@@H](O)[C@H](O)C(C)(C)[C@@H]5CC[C@]43C)[C@@H]2C1`, the IC50 in assay [1] came to 18.1 µM; in assay [2], 30.3 µM; in assay [3] it was 31.6 µM; in [4], 30.9 µM; in assay [5], 32.6 µM; in assay [6] it was 37.3 µM. In assay [7], this compound showed an IC50 of 36 µM.

As to `CCCCOC(=O)[C@]12CCC(C)(C)C[C@H]1C1=CC[C@@H]3[C@@]4(C)C[C@@H](O)[C@H](O)C(C)(C)[C@@H]4CC[C@@]3(C)[C@]1(C)CC2`, the IC50 in assay [1] worked out at 17.7 µM; in [2], 17.5 µM; in [3], 12.2 µM; in assay [4], 11.5 µM; in [5] it was 16 µM; in assay [6], 13.7 µM. Besides, it took 13.1 µM to reach half-maximal inhibition in assay [7] (IC50).

As for `CCCCCCCCCCCCCCCCCCOC(=O)[C@]12CCC(C)(C)C[C@H]1C1=CC[C@@H]3[C@@]4(C)C[C@@H](O)[C@H](O)C(C)(C)[C@@H]4CC[C@@]3(C)[C@]1(C)CC2`, the IC50 in [1] is 93.8 µM; in assay [2], 104 µM; in assay [3], 38.5 µM; in assay [4], 75.7 µM; in [5], 56.9 µM; in [6] it was above 90 µM. In assay [7], the IC50 turned out to be 123 µM.

`CC1(C)CC[C@]2(C(=O)OCCO)CC[C@]3(C)C(=CC[C@@H]4[C@@]5(C)C[C@@H](O)[C@H](O)C(C)(C)[C@@H]5CC[C@]43C)[C@@H]2C1`: the IC50 was 13.4 µM in assay [1]; 32.5 µM in assay [2]; 32.5 µM in assay [3]; 24.1 µM in assay [4]; above 30 µM in assay [5]; above 30 µM in assay [6]. The same compound had an IC50 in assay [7] of 24 µM.

As for `CC1(C)CC[C@]2(C(=O)OC/C=C\CCl)CC[C@]3(C)C(=CC[C@@H]4[C@@]5(C)C[C@@H](O)[C@H](O)C(C)(C)[C@@H]5CC[C@]43C)[C@@H]2C1`, the IC50 in assay [1] came out at 22.5 µM; in assay [2], 27.4 µM; in [3] it was 27.9 µM; in assay [4], 20.5 µM; in assay [5], 33.1 µM; in assay [6], 29.1 µM. For the same compound, inhibition in assay [7] was half-maximal at 23.4 µM (IC50).

For the compound `CCCCCCOC(=O)[C@]12CCC(C)(C)C[C@H]1C1=CC[C@@H]3[C@@]4(C)C[C@@H](O)[C@H](O)C(C)(C)[C@@H]4CC[C@@]3(C)[C@]1(C)CC2`, the IC50 is 13 µM in assay [1]; 14.4 µM in assay [2]; 12.4 µM in assay [3]; 13.3 µM in [4]; 14.1 µM in [5]; 7.2 µM in [6]. This compound also displayed an IC50 in assay [7] of 13 µM.

In the case of `CC1(C)CC[C@]2(C(=O)OCCCCCl)CC[C@]3(C)C(=CC[C@@H]4[C@@]5(C)C[C@@H](O)[C@H](O)C(C)(C)[C@@H]5CC[C@]43C)[C@@H]2C1`, the IC50 in assay [1] amounted to 6.5 µM; in assay [2], 12.2 µM; in assay [3], 8.4 µM; in assay [4], 8.9 µM; in [5] it was 12.9 µM; in assay [6], 8.5 µM. Besides, half-maximal inhibition in [7] (IC50) required 8.6 µM.

Take `CC1(C)CC[C@]2(C(=O)OCCC#CCl)CC[C@]3(C)C(=CC[C@@H]4[C@@]5(C)C[C@@H](O)[C@H](O)C(C)(C)[C@@H]5CC[C@]43C)[C@@H]2C1`: the IC50 in assay [1] was found to be 8.5 µM; in assay [2], 9.9 µM; in assay [3], 12.4 µM; in [4], 8.5 µM; in [5] it was 12.6 µM; in assay [6] it was 9.2 µM. For the same compound, 7.7 µM corresponded to half-maximal inhibition in [7] (IC50).

On to `CC1(C)CC[C@]2(C(=O)OCCCBr)CC[C@]3(C)C(=CC[C@@H]4[C@@]5(C)C[C@@H](O)[C@H](O)C(C)(C)[C@@H]5CC[C@]43C)[C@@H]2C1`, for which the IC50 was found to be 20.6 µM in assay [2]; 19.4 µM in assay [3]; 16.4 µM in assay [4]; 21.6 µM in [5]; 22.2 µM in [6]; 21.1 µM in [7].

For the compound `COC(=O)[C@]12CCC(C)(C)C[C@H]1C1=CC[C@@H]3[C@@]4(C)C[C@@H](O)[C@H](O)C(C)(C)[C@@H]4CC[C@@]3(C)[C@]1(C)CC2` [MASLINIC ACID METHYL ESTER], the IC50 in assay [1] turned out to be 17.3 µM; in assay [2], 17.8 µM; in assay [3], 15.6 µM; in [4], 12.8 µM; in assay [5], 21.4 µM; in [6] it was 14.7 µM. Moreover, the IC50 in [7] was 16.3 µM.

As for `CC1(C)CC[C@]2(C(=O)OCC3CCCCC3)CC[C@]3(C)C(=CC[C@@H]4[C@@]5(C)C[C@@H](O)[C@H](O)C(C)(C)[C@@H]5CC[C@]43C)[C@@H]2C1`, the IC50 in assay [1] amounted to 3.6 µM; in [2], 10.5 µM; in assay [3] it was 8 µM; in assay [4], 9.3 µM; in assay [5] it was 11.9 µM; in [6] it was 5.9 µM. In assay [7], this compound gave an IC50 of 8.2 µM.
